Data set [1] can be described thus: Binding affinity to 5'-FAM labeled c-Myc Pu27 G-quadruplex DNA (unknown origin) in presence of K+ ions by MST analysis. The gist of the method:
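The DNA was annealed at 95 °C for 5 min, slowly cooled and held at 4 °C overnight. Ligand was run as a 12-point series, 0–20 μM for Pu27 and up to 200 μM for duplex. MST was measured, and KD was fitted to a Hill model from three replicates.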

The species entered for data set [2] is Homo sapiens. The data set can be described thus: Effect on c-Myc DNA translocated chromosome product in human CA46 cells assessed as decrease in amplification of exon-2 at 1 uM after 12 hrs by RT-PCR method. Format: cell-based. The gist of the method:
(§1)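 Cells treated 12 h with compound at various concentrations, untreated cells as control. Total RNA (2 μg) reverse-transcribed with oligo dT18 and M-MLV (42 °C 1 h). c-MYC exons 1 and 2, NM23-H2 and β-actin amplified by real-time PCR, products checked on 1% agarose gel. Three independent repeats, mean ± SEM, two-tailed unpaired t test versus untreated.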

Data set [3] in a line: Stabilization of 5'-FAM/3'-TAMRA labeled c-Myc Pu22 G-quadruplex DNA (unknown origin) assessed as change in melting temperature at 2 uM by FRET assay. The gist of the method:
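FRET melting of FAM/TAMRA-labelled FPu22T (0.2 μM) in 10 mM Tris-HCl pH 7.4 with 2 mM KCl, ligand 2 μM, in a real-time PCR machine. Excitation 470 nm, emission 530 nm, read every 1 °C from 37 to 99 °C after 30 s hold at each step; ΔTm versus probe alone.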

Data set [4] is filed under the species Homo sapiens. The data set can be described thus: Stabilization of c-Myc G-quadruplex DNA in human CA46 cells assessed as decrease in amplification of exon-1 at 1 uM after 12 hrs by RT-PCR method. Format: cell-based. In a few lines:
as §1

The nature of data set [5]: Inhibition of NM23-H2 binding to 5'-FAM labeled c-Myc Pu27 G-quadruplex DNA (unknown origin) at 10 uM preincubated for 1 hr followed by NM23-H2 addition by electrophoretic mobility shift assay relative to control. In a few lines:
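Annealed labeled Pu27 (1.5 μM) preincubated 1 h at 25 °C with 10 μM ligand or 5% DMSO. Recombinant His-tagged NM23-H2 (0.5 μM, E. coli BL21, nickel-purified) then added for 1 h at 37 °C. Complexes resolved on 5% native polyacrylamide gel in 0.5× TBE at 4 °C. Inhibition taken as loss of complex band intensity versus no-compound band set at 100%. Run three times.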

The species named for data set [6] is Homo sapiens. The data set can be described thus: Effect on c-Myc DNA translocated chromosome product in human Raji cells assessed as decrease in amplification of exon-2 at 1 uM after 12 hrs by RT-PCR method. Format: cell-based. In a few lines: as §1
The nature of data set [7]: Selectivity ratio of Kd for 5'-FAM labeled duplex DNA (unknown origin) to Kd for 5'-FAM labeled c-Myc Pu27 G-quadruplex DNA (unknown origin). The gist of the method:
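MST binding: FAM-Pu27 or FAM-duplex oligo at 10 μM in 10 mM Tris-HCl pH 7.4 with 150 mM KCl, annealed 95 °C 5 min, slow-cooled, held 4 °C overnight. Ligand titrated as a 12-point series, 0–20 μM for G4 or up to 200 μM for duplex. KD fitted with Hill model; three replicates.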

For data set [8], the species on record is Homo sapiens. The data set can be described thus: Stabilization of c-Myc G-quadruplex DNA in human Raji cells assessed as decrease in amplification of exon-1 at 1 uM after 12 hrs by RT-PCR method. Format: cell-based. In a few lines:
as §1

Data set [9] deals with Mus musculus. The data set can be described thus: Toxicity in NOD/SCID nude mouse xenografted with human Raji cells assessed as reduction in viscera weight at 1 mg/kg, ip administered once in 2 days for 2 weeks measured every day during compound dosing. Format: organism-based. The settings on record: in vivo. In a few lines:
(§2)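 NOD/SCID mice implanted subcutaneously in the underarm with 5 × 10^6 RAJI cells in 100 μL RPMI 1640 with 10% serum; tumours grown about 1 week, then mice randomized. Body weight recorded daily; organ weights taken at end.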

A further data set has as its system Raji. The data set can be described thus: Antitumor activity against human Raji cells xenografted in NOD/SCID nude mouse assessed as reduction in tumor weight at 1 mg/kg, ip administered once in 2 days for 2 weeks relative to control. Format: functional, organism-based. The gist of the method: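 NOD/SCID mice were implanted subcutaneously in the underarm with RAJI cells (5 × 10^6 per 100 μL of RPMI 1640 with 10% serum). Tumours reached […] after 1 week, and mice were then randomised. […] Tumour volume was recorded daily and tumour weight at the end.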
A general note: Xenograft models place foreign cells or tissue in a host animal.

Data set [10] concerns Mus musculus. The data set can be described thus: Toxicity in NOD/SCID nude mouse xenografted with human Raji cells assessed as reduction in body weight at 1 mg/kg, ip administered once in 2 days for 2 weeks measured every day during compound dosing. Format: organism-based. The settings on record: in vivo. In a few lines: as §2

SMILES strings stand for the structures. pKd: −log10 of the molar value. Active and inactive are the calls of the source. The calls are words filed in the database; no cut-off is given here.

One may read the pKd as the Kd on a negative log10 scale, so that one unit is a factor of ten. `CN(C)CCCNc1c2ccccc2nc2c1[nH]c1ccccc12`: the pKd in [1] is 5.11. In addition, the outcome (in the data set filed under Homo sapiens [2]; in data set [3]; in the data set filed under Homo sapiens [4]; in the data set filed under Homo sapiens [6]; in the data set listed under Homo sapiens [8]) was Active. The inhibition entry in data set [5] is “Active”. Also, the Selectivity ratio in data set [7] amounted to 1.02.
For the compound `COc1cccc2c1C(=O)c1c(O)c3c(c(O)c1C2=O)C[C@@](O)(C(=O)CO)C[C@@H]3O[C@H]1C[C@H](N)[C@H](O)[C@H](C)O1` [DOXORUBICIN], the Activity result with Mus musculus [9] and in the data set with Mus musculus [10] was “Toxic” in each case. The result with Raji was Active.

Source of the values: ChEMBL document CHEMBL4011629, “New Disubstituted Quindoline Derivatives Inhibiting Burkitt's Lymphoma Cell Proliferation by Impeding c-MYC Transcription” (J Med Chem, 2017).
